Laboratory results as given in ChEMBL document CHEMBL1955781, “Structure-activity relationship study of selective benzimidazole-based inhibitors of Cryptosporidium parvum IMPDH” (Bioorg Med Chem Lett, 2012).

Legend:
Toxoplasma gondii [1] = assay: Antiparasitic activity against hypoxanthine-guanine-xanthine phosphoribosyltransferase gene knock out Toxoplasma gondii expressing Cryptosporidium parvum IMPDH infected in human foreskin fibroblasts assessed as parasite proliferation by fluorescence assay; type: functional, organism-based
How it was run: (§1)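 T. gondii strains carrying a yellow fluorescent protein reporter, grown in hTERT-immortalized human foreskin fibroblasts. Parasite proliferation is followed by fluorescence. Because the parasites grow in the host fibroblasts, the read-out also reflects host cell toxicity.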

Cryptosporidium parvum [2] = assay: Antiparasitic activity against Cryptosporidium parvum infection model; type: functional, organism-based
[3] = target: T1, Inosine-5'-monophosphate dehydrogenase (Cryptosporidium parvum, UniProt Q8T6T2); assay: Inhibition of recombinant Cryptosporidium parvum IMPDH expressed in Escherichia coli assessed as NADH production preincubated for 5 mins by fluorescence assay
T1 sequence (Q8T6T2 whole entry): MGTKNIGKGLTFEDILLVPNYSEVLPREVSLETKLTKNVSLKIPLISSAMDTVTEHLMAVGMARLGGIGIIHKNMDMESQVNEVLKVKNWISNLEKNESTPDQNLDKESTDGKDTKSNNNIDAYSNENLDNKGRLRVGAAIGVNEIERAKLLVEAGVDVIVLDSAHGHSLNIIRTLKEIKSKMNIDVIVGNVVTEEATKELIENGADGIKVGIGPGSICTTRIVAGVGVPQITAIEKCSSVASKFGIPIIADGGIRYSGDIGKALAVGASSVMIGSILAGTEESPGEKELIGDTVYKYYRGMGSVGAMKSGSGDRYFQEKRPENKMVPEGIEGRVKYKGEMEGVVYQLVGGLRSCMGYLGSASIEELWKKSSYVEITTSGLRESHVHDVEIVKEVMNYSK
How it was run: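 Enzyme activity was tracked as NADH production across varying inhibitor concentrations. Values are the mean of three independent determinations unless otherwise flagged.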

[4] = target: T1, Inosine-5'-monophosphate dehydrogenase; assay: Inhibition of recombinant Cryptosporidium parvum IMPDH expressed in Escherichia coli assessed as NADH production preincubated for 5 mins by fluorescence assay in presence of bovine serum albumin
How it was run: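 NADH production was followed at varying inhibitor concentrations, with 0.05% fatty-acid-free bovine serum albumin added to gauge non-specific binding. Values are the mean of three independent determinations unless otherwise flagged.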

Toxoplasma gondii [5] = assay: Antiparasitic activity against wild type Toxoplasma gondii expressing endogenous IMPDH infected in human foreskin fibroblasts assessed as inhibition of parasite proliferation by fluorescence assay; type: functional, organism-based; how it was run: as §1
[6] = target: Inosine-5'-monophosphate dehydrogenase 2 (Homo sapiens, UniProt P12268); assay: Inhibition of human IMPDH2
Cryptosporidium parvum [7] = assay: Ratio of paromomycin EC50 to compound EC50 for Cryptosporidium parvum infection model; type: functional
Toxoplasma gondii [8] = assay: Selectivity ratio of EC50 for wild type Toxoplasma gondii expressing endogenous IMPDH to EC50 for hypoxanthine-guanine-xanthine phosphoribosyltransferase gene knock out Toxoplasma gondii expressing Cryptosporidium parvum IMPDH; type: functional
[9] = target: Inosine-5'-monophosphate dehydrogenase 1 (Homo sapiens, UniProt P20839); assay: Inhibition of human IMPDH1
Cryptosporidium parvum [10] = assay: Antiparasitic activity against Cryptosporidium parvum infection model at 0.8 uM; type: functional; conditions: read-out: GI

Chain of Inosine-5'-monophosphate dehydrogenase 1 (P20839 whole entry): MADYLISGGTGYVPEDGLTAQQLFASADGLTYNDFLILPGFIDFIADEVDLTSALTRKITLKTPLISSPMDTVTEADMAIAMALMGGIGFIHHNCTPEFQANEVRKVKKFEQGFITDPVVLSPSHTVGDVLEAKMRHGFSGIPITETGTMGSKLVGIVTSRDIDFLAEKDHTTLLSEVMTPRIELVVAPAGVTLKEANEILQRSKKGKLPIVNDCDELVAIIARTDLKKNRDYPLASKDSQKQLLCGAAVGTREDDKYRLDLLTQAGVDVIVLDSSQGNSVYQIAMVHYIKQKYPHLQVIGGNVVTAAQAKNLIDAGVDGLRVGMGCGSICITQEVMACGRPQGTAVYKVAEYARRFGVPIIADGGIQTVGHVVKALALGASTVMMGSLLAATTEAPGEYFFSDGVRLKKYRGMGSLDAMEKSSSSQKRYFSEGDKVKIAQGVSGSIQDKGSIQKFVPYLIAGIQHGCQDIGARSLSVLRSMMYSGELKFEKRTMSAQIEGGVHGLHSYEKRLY

Row | Compound | IC50 [3] | IC50 [6] | IC50 [4] | further results
1 | O=C(Cn1c(-c2nccs2)nc2ccccc21)Nc1ccc(Br)cc1 | 28 nM | > 5000 nM | 27 nM | EC50 (Toxoplasma gondii [1]): 300 nM; EC50 (Cryptosporidium parvum [2]): 700 nM; EC50 (Toxoplasma gondii [5]): > 23000 nM
2 | O=C(Cn1c(-c2cscn2)nc2ccccc21)Nc1ccc2ccccc2c1 | 7 nM | > 5000 nM | 20 nM | Ratio EC50 (Cryptosporidium parvum [7]): 2; EC50 (Toxoplasma gondii [1]): 600 nM; EC50 (Cryptosporidium parvum [2]): 900 nM; EC50 (Toxoplasma gondii [5]): 5000 nM; Ratio EC50 (Toxoplasma gondii [8]): 9
3 | CC(C(=O)Nc1ccc(Cl)c(Cl)c1)n1c(-c2cscn2)nc2ccccc21 (stereo unspecified) | 240 nM | > 5000 nM | 300 nM | –
4 | O=C(Cn1c(-c2cscn2)nc2ccccc21)Nc1ccc(F)cc1 | 900 nM | > 5000 nM | – | –
5 | O=C(Cn1c(-c2cscn2)nc2ccccc21)Nc1ccc(C(F)(F)F)cc1 | 220 nM | > 5000 nM | 330 nM | –
6 | O=C(Cn1c(-c2cscn2)nc2ccccc21)Nc1ccc(Cl)c2ccccc12 | 5000 nM | > 5000 nM | – | –
7 | CC(C(=O)Nc1ccc(Cl)cc1)n1c(-c2cscn2)nc2ccccc21 (stereo unspecified) | 60 nM | > 5000 nM | 80 nM | –
8 | CC(C)C(C(=O)Nc1ccc(Cl)cc1)n1c(-c2cscn2)nc2ccccc21 (stereo unspecified) | 5000 nM | > 5000 nM | – | –
9 | CC(C(=O)Nc1ccc(Cl)cc1)n1c(-c2nccs2)nc2ccccc21 (stereo unspecified) | 23 nM | > 5000 nM | 30 nM | –
10 | O=C(Cn1c(-c2nccs2)nc2ccccc21)Nc1ccc(Cl)c(Cl)c1 | 18 nM | > 5000 nM | 50 nM | Ratio EC50 (Cryptosporidium parvum [7]): 2; EC50 (Toxoplasma gondii [1]): 700 nM; EC50 (Cryptosporidium parvum [2]): 1700 nM; EC50 (Toxoplasma gondii [5]): 3000 nM; Ratio EC50 (Toxoplasma gondii [8]): 5
11 | O=C(Cn1c(-c2nccs2)nc2ccccc21)Nc1ccc2ccccc2c1 | 8 nM | > 5000 nM | 20 nM | Ratio EC50 (Cryptosporidium parvum [7]): 2; EC50 (Toxoplasma gondii [1]): 500 nM; EC50 (Cryptosporidium parvum [2]): < 800 nM; inhibition of growth at 0.8 µM (Cryptosporidium parvum [10]): 80%; EC50 (Toxoplasma gondii [5]): 17000 nM; Ratio EC50 (Toxoplasma gondii [8]): 30
12 | O=C(Cn1c(-c2cncs2)nc2ccccc21)Nc1ccc(Cl)cc1 | 35 nM | > 5000 nM | 60 nM | –
13 | O=C(Cn1c(-c2cccs2)nc2ccccc21)Nc1ccc(Cl)cc1 | 20 nM | > 5000 nM | 60 nM | –
14 | Cn1cc(-c2nc3ccccc3n2CC(=O)Nc2ccc(Cl)cc2)cn1 | 35 nM | > 5000 nM | 42 nM | –
15 | O=C(Cn1c(-c2ccccn2)nc2ccccc21)Nc1ccc(Cl)cc1 | 43 nM | > 5000 nM | 90 nM | –
16 | O=C(Cn1c(-c2ccccn2)nc2ccccc21)Nc1ccc(Cl)c(Cl)c1 | 22 nM | > 5000 nM | 40 nM | –
17 | O=C(Cn1c(-c2ccccn2)nc2ccccc21)Nc1ccc2ccccc2c1 | – | > 5000 nM | 14 nM | EC50 (Toxoplasma gondii [1]): 300 nM; EC50 (Toxoplasma gondii [5]): 2700 nM
18 | N#Cc1cc(NC(=O)Cn2c(-c3ccccn3)nc3ccccc32)ccc1Cl | 22 nM | > 5000 nM | 40 nM | –
19 | O=C(Cn1c(-c2ccccc2)nc2ccccc21)Nc1ccc(Cl)cc1 | 210 nM | > 5000 nM | 280 nM | –
20 | O=C(Cn1c(-c2ccc(Cl)cc2)nc2ccccc21)Nc1ccc(Cl)cc1 | 450 nM | > 5000 nM | – | –
21 | O=C(Cn1c(-c2ccc(F)cc2)nc2ccccc21)Nc1ccc(Cl)cc1 | 870 nM | > 5000 nM | 1300 nM | –
22 | NC[C@@H]1O[C@H](O[C@H]2[C@@H](O)[C@H](O[C@@H]3[C@@H](O)[C@H](N)C[C@H](N)[C@H]3O[C@H]3O[C@H](CO)[C@@H](O)[C@H](O)[C@H]3N)O[C@@H]2CO)[C@H](N)[C@@H](O)[C@@H]1O [PAROMOMYCIN] | – | – | – | EC50 (Cryptosporidium parvum [2]): 65000 nM

Continued, in another order:

Row | IC50 [3] | IC50 [6] | Compound | IC50 [4] | further results
23 | – | > 50000 nM | COc1ccc(NC(=O)Cn2c(-c3cscn3)nc3ccccc32)cc1 | – | IC50 [9]: > 50000 nM
24 | 120 nM | > 5000 nM | CSc1ccc(NC(=O)Cn2c(-c3cscn3)nc3ccccc32)cc1 | 69 nM | –
25 | 5000 nM | > 5000 nM | CC(C)c1ccc(NC(=O)Cn2c(-c3cscn3)nc3ccccc32)cc1 | – | –
26 | 370 nM | > 5000 nM | N#Cc1ccc(NC(=O)Cn2c(-c3cscn3)nc3ccccc32)cc1 | – | –
27 | 60 nM | > 5000 nM | O=C(Cn1c(-c2cscn2)nc2ccccc21)Nc1ccc(Br)cc1 | – | –
28 | 5000 nM | > 5000 nM | CS(=O)(=O)c1ccc(NC(=O)Cn2c(-c3cscn3)nc3ccccc32)cc1 | – | –
29 | 140 nM | > 5000 nM | O=C(Cn1c(-c2cscn2)nc2ccccc21)Nc1ccc(OC(F)(F)F)cc1 | – | –
30 | 5000 nM | > 5000 nM | O=C(Cn1c(-c2cscn2)nc2ccccc21)Nc1ccccc1Cl | – | –
31 | 490 nM | > 5000 nM | O=C(Cn1c(-c2cscn2)nc2ccccc21)Nc1cccc(Cl)c1 | 1430 nM | –
32 | 30 nM | > 5000 nM | O=C(Cn1c(-c2cscn2)nc2ccccc21)Nc1ccc(Cl)c(Cl)c1 | 90 nM | –
33 | 30 nM | > 5000 nM | N#Cc1cc(NC(=O)Cn2c(-c3cscn3)nc3ccccc32)ccc1Cl | 60 nM | –
34 | – | > 5000 nM | O=C(Cn1c(-c2cscn2)nc2ccccc21)NCc1ccc(Cl)cc1 | – | –
35 | 30 nM | > 5000 nM | O=C(Cn1c(-c2nccs2)nc2ccccc21)Nc1ccc(Cl)cc1 | 50 nM | –
36 | 80 nM | > 5000 nM | O=C(Cn1c(-c2ccc[nH]2)nc2ccccc21)Nc1ccc(Cl)cc1 | 120 nM | –
37 | 170 nM | > 5000 nM | O=C(Cn1c(-c2ncco2)nc2ccccc21)Nc1ccc(Cl)cc1 | 230 nM | –
38 | 5000 nM | > 5000 nM | Cc1nc2ccccc2n1CC(=O)Nc1ccc(Cl)cc1 | – | –
39 | 120 nM | > 5000 nM | O=C(Cn1c(-c2cscn2)nc2ccccc21)Nc1ccc(Cl)cc1 | 200 nM | –
